Source: publication PMC3349182 (British Journal of Cancer, 2012)
“Also recorded” adds a separate entry of the source.

Tests used:
[1] = system: patients with advanced radioiodine-refractory differentiated thyroid cancer; settings: preliminary results, phase II; ref Sherman et al, 2011; cited from earlier work
[2] = Plasma pharmacokinetics of E7080; type: in vivo, human
Method in brief: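 Patients took oral drug once daily after an overnight fast. Blood and urine were sampled after a single dose and after multiple dosing. Drug concentrations were measured by LC-MS/MS. tmax, Cmax, AUC0-24, AUC0-∞, AUC0-τ, t½, CL/F and V/F were calculated. Terminal-phase parameters were omitted where too few terminal data points were available.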

[3] = Food-effect investigation; type: in vivo, human
Method in brief: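 At the MTD, patients were randomised to take the cycle 1 day 15 dose fed (after a high-fat meal) or fasted (overnight fast ⩾10 h). The day 22 dose was taken in the reverse state, with no food for 4 h after either dose. Plasma levels were measured by LC-MS/MS. The 90% CIs for log-transformed fed/fasted Cmax and AUC0-24 were derived by ANOVA; 80–125% was taken as no food effect.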

[4] = system: patients with advanced, refractory solid tumours; experiment: Phase I dose escalation: toxicity; type: in vivo, human
Method in brief: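 Oral dosing was once daily in 28-day cycles, escalating by an accelerated design from 0.2 mg/day. Toxicity was graded by NCI CTC v3.0. During cycle 1, patients had weekly examination, blood pressure, full blood count, biochemistry and urinalysis, plus ECGs on days 1 and 8. DLT covered drug-related toxicity in cycle 1: grade ⩾3 toxicity, repeated grade 2 toxicity needing dose reduction, or <75% of planned dose given. The MTD was the highest dose with ≤1/6 patients having a DLT, and 12 more patients were treated at the MTD.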

[5] = 25 mg, eleven patients, high-fat meal vs overnight fast
[6] = treatment-related, 25 mg (n=24)
[7] = treatment-related, 0.2–6.4 mg (n=21)

COc1cc2nccc(Oc3ccc(NC(=O)NC4CC4)c(Cl)c3)c2cc1C(N)=O [E7080]
Objective response rate [1]: 59% | Dose dependence of exposure and Cmax ([2]; 0.2 to 32 mg): dose-linear kinetics; also recorded: increased linearly with increasing dose | Accumulation after multiple dosing ([2]; after 4 weeks' administration, once daily): no drug accumulation | Time to maximum concentrations ([2]; after a single dose): ≤ 3 h | AUC ratio fed/fasted (90% CI) [3, 5]: 1.00 (90% CI 0.83–1.20) | Cmax ratio fed/fasted (90% CI) [3, 5]: 0.98 (90% CI 0.73–1.31) | tmax (median) ([3]; fasted group): 2.0 h | tmax (median) ([3]; fed group): 5.0 h | Dose modifications required, % of patients ([4]; all doses): 49% | Dose modifications required, n patients ([4]; all doses): 40 | Dose reduction because of stomatitis, % of patients ([4]; all doses): 2% | Haematological toxicities, % of patients ([4]; all grades, all doses): 7% | Dose modifications required, % of patients ([4]; at the MTD of 25 mg): 54% | Dose modifications required, n patients ([4]; at the MTD of 25 mg): 13 | Tolerability ([4]; doses up to 25 mg per day, oral, daily continuous dosing): well tolerated | Maximum tolerated dose (MTD) ([4]; oral, once-daily continuous schedule, 28-day cycles): 25 mg | Abdominal pain (all grades), n patients [4, 6]: 7 | Anorexia (all grades), % of patients [4, 6]: 21% | Anorexia (all grades), n patients [4, 6]: 5 | Constipation (all grades), n patients [4, 6]: 8 | Diarrhoea (all grades), n patients [4, 6]: 12 | Dry skin (all grades), % of patients [4, 6]: 46% | Dry skin (all grades), n patients [4, 6]: 11 | Dysphonia (all grades), % of patients [4, 6]: 46% | Dysphonia (all grades), n patients [4, 6]: 11 | Fatigue (all grades), % of patients [4, 6]: 21% | Fatigue (all grades), n patients [4, 6]: 5 | Headache (all grades), n patients [4, 6]: 7 | Hypertension (all grades), n patients [4, 6]: 15 | Hypertension Grade 1, % of patients [4, 6]: 4% | Hypertension Grade 1, n patients [4, 6]: 1 | Hypertension Grade 2, % of patients [4, 6]: 46% | Hypertension Grade 2, n patients [4, 6]: 11 | Hypertension Grade 3, % of patients [4, 6]: 13% | Lethargy (all grades), % of patients [4, 6]: 38% | Lethargy (all grades), n patients [4, 6]: 9 | Nausea (all grades), n patients [4, 6]: 14 | Proteinuria (all grades), n patients [4, 6]: 7 | Proteinuria Grade 1, % of patients [4, 6]: 0% | Proteinuria Grade 1, n patients [4, 6]: 0 | Proteinuria Grade 2, % of patients [4, 6]: 21% | Proteinuria Grade 2, n patients [4, 6]: 5 | Proteinuria Grade 3, % of patients [4, 6]: 8% | Stomatitis (all grades), n patients [4, 6]: 15 | Vomiting (all grades), n patients [4, 6]: 8 | Abdominal pain (all grades), % of patients ([4]; treatment-related, 32 mg (n=7)): 0% | Abdominal pain (all grades), n patients ([4]; treatment-related, 32 mg (n=7)): 0 | Anorexia (all grades), n patients ([4]; treatment-related, 32 mg (n=7)): 2 | Constipation (all grades), % of patients ([4]; treatment-related, 32 mg (n=7)): 14% | Constipation (all grades), n patients ([4]; treatment-related, 32 mg (n=7)): 1 | Diarrhoea (all grades), n patients ([4]; treatment-related, 32 mg (n=7)): 4 | Dry skin (all grades), % of patients ([4]; treatment-related, 32 mg (n=7)): 14% | Dry skin (all grades), n patients ([4]; treatment-related, 32 mg (n=7)): 1 | Dysphonia (all grades), n patients ([4]; treatment-related, 32 mg (n=7)): 3 | Fatigue (all grades), % of patients ([4]; treatment-related, 32 mg (n=7)): 14% | Fatigue (all grades), n patients ([4]; treatment-related, 32 mg (n=7)): 1 | Headache (all grades), n patients ([4]; treatment-related, 32 mg (n=7)): 2 | Hypertension (all grades), n patients ([4]; treatment-related, 32 mg (n=7)): 4 | Hypertension Grade 1, n patients ([4]; treatment-related, 32 mg (n=7)): 2 | Hypertension Grade 2, % of patients ([4]; treatment-related, 32 mg (n=7)): 0% | Hypertension Grade 2, n patients ([4]; treatment-related, 32 mg (n=7)): 0 | Hypertension Grade 3, n patients ([4]; treatment-related, 32 mg (n=7)): 2 | Lethargy (all grades), n patients ([4]; treatment-related, 32 mg (n=7)): 2 | Nausea (all grades), n patients ([4]; treatment-related, 32 mg (n=7)): 3 | Proteinuria (all grades), n patients ([4]; treatment-related, 32 mg (n=7)): 3 | Proteinuria Grade 1, % of patients ([4]; treatment-related, 32 mg (n=7)): 0% | Proteinuria Grade 1, n patients ([4]; treatment-related, 32 mg (n=7)): 0 | Proteinuria Grade 2, % of patients ([4]; treatment-related, 32 mg (n=7)): 14% | Proteinuria Grade 2, n patients ([4]; treatment-related, 32 mg (n=7)): 1 | Proteinuria Grade 3, n patients ([4]; treatment-related, 32 mg (n=7)): 2 | Stomatitis (all grades), n patients ([4]; treatment-related, 32 mg (n=7)): 4 | Vomiting (all grades), % of patients ([4]; treatment-related, 32 mg (n=7)): 14% | Vomiting (all grades), n patients ([4]; treatment-related, 32 mg (n=7)): 1 | Abdominal pain (all grades), % of patients [4, 7]: 0% | Abdominal pain (all grades), n patients [4, 7]: 0 | Anorexia (all grades), % of patients [4, 7]: 10% | Anorexia (all grades), n patients [4, 7]: 2 | Constipation (all grades), % of patients [4, 7]: 10% | Constipation (all grades), n patients [4, 7]: 2 | Diarrhoea (all grades), n patients [4, 7]: 4 | Dry skin (all grades), % of patients [4, 7]: 5% | Dry skin (all grades), n patients [4, 7]: 1 | Dysphonia (all grades), % of patients [4, 7]: 0% | Dysphonia (all grades), n patients [4, 7]: 0 | Fatigue (all grades), % of patients [4, 7]: 10% | Fatigue (all grades), n patients [4, 7]: 2 | Headache (all grades), % of patients [4, 7]: 0% | Headache (all grades), n patients [4, 7]: 0 | Hypertension (all grades), % of patients [4, 7]: 10% | Hypertension (all grades), n patients [4, 7]: 2 | Hypertension Grade 1, % of patients [4, 7]: 5% | Hypertension Grade 1, n patients [4, 7]: 1 | Hypertension Grade 2, % of patients [4, 7]: 0% | Hypertension Grade 2, n patients [4, 7]: 0 | Hypertension Grade 3, % of patients [4, 7]: 5% | Hypertension Grade 3, n patients [4, 7]: 1 | Lethargy (all grades), % of patients [4, 7]: 14% | Lethargy (all grades), n patients [4, 7]: 3 | Nausea (all grades), % of patients [4, 7]: 38% | Nausea (all grades), n patients [4, 7]: 8 | Proteinuria (all grades), % of patients [4, 7]: 14% | Proteinuria (all grades), n patients [4, 7]: 3 | Proteinuria Grade 1, % of patients [4, 7]: 0%
